The list is not random: actives were taken first. Their share in the collection is about 6.8%.
HCV core dimer – HCV core protein dimerization inhibition. TR-FRET GST/Flag-core106 dimerization, 1536-well. inhibition, % at 5 µM. 300,000 tested, 0.33% active;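 active = inhibition above the mean of all tested compounds plus 3 SD, set per screening campaign, cut at about 45% in these data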
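Test system: GST/Flag-tagged HCV core106 proteins; Medium: KF-containing HEPES buffer, pH 7.45, DTT, CHAPS, BSA; Times: compound-protein-antibody incubation 4 h at 22.5 °C; Detection: TR-FRET 671 and 617 nm emission; Benchmarks: wells lacking GST-core106 and wells with excess unlabelled core106.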
ALR H2O2 inh – inhibitors of human sulfhydryl oxidase ALR. AID 485317. purified ALR, DTT oxidation, H2O2 HRP-luminol luminescence. 290,000 tested, 3.8% active. inhibition, % (no concentration beside the values). P55789;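 active = mean replicate inhibition above about 79%, with every replicate also reaching it, limit read from the data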
Target sequence (P55789 whole entry, looked up): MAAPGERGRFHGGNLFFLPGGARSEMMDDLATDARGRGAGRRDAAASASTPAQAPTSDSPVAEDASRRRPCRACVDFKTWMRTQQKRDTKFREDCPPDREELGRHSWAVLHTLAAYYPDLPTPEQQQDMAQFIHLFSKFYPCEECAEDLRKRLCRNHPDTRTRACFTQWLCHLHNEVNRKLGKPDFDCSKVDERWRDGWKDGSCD
PHOSPHO1 inh – inhibitors of human PHOSPHO1 phosphatase; inhibition, % at 13.3 µM; 290,000 tested, 1.1% active; recombinant PHOSPHO1, absorbance phosphatase assay; Q8TCT1; in the data active = inhibition above about 60%
Target sequence (Q8TCT1 whole entry, looked up): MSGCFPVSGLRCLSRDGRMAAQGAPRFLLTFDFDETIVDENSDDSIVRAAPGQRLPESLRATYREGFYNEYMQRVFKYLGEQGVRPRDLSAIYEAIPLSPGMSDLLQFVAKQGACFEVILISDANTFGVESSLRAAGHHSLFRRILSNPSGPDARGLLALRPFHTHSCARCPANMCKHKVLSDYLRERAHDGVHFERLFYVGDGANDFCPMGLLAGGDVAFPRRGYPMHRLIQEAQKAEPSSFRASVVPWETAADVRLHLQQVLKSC
HSF1 inhib – HSF1 inhibition | activity change, negative = inhibition, % at 7.5 µM (by protocol) | 300,000 tested, 0.77% active | NIH3T3-HGL HSE-luciferase, MG132-induced, luminescence 8 h; hits give low values | AID 2098;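 active = more than half of replicate wells show activity change below -50%, luminescence cut by over half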;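 also: luciferase reports HSF-1 transcriptional activity via heat shock element; 0% = median of DMSO wells and -100% = zero luminescence signal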
HSF1 activator – increases HSF-1 driven luciferase reporter signal; NIH3T3-HGL HSF-1 luciferase reporter, MG132, 8 h; 100% = twice DMSO control signal; activation, % at 9 µM; 300,000 tested, 1.7% active; AID 504408;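 active = mean replicate activation of at least 50% with a set share of replicates each reaching 50%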;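 also: 0% = median of the neutral control wells and 100% = twice that signal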
AI-2 QS modul – Vibrio harveyi AI-2 quorum sensing modulation | 300,000 tested, 0.4% active | Vibrio harveyi JMH597 AI-2 luminescence/OD600 ratio, 9 h; hits give low values; strain lacks LuxN and CqsS sensors; 0 = neutral-control median | activity change, % at 7.5 µM; in the data active = activity change below about -75%, passing the limit was not always enough;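 also: luminescence divided by OD600 gain over 9 h not by final OD600 alone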
The depositor's hits bear a star; nt = not tested or not shown.

SMILES	HCV core dimer	ALR H2O2 inh	PHOSPHO1 inh	HSF1 inhib	HSF1 activator	AI-2 QS modul
Oc1ccc(C(c2nnnn2C2CCCC2)N2CCc3ccccc3C2)cc1 (configuration not stated)	19	nt	84*	8	-15	17
Cc1cc(NC(=O)CSc2nnc(-c3ccoc3C)n2N)no1	2	26	55	-3	-5	20
COc1ccc(-c2nc(CS(=O)CC(=O)NC3CCCCC3)c(C)o2)cc1 (configuration not stated)	-6	66	17	3	7	7
CC(=O)Nc1ccc(SC[C@H](CC(C)C)N2CCN(CC(C)C)CCC2=O)cc1	-16	98*	35	6	-13	17
Cc1ccc(-n2c(C)cc(-c3csc(N)n3)c2C)cc1	43	-2	-6	0	2	10
Cc1ccc(NC(=O)C2CCN(S(C)(=O)=O)CC2)c(C)c1	nt	-4	-6	-1	5	13
COc1ccc(C2CC(c3ccc4ccccc4c3OC(C)=O)=NN2C(C)=O)cc1 (configuration not stated)	5	-3	53	56	94*	nt
CCC(=O)Nc1ccc(-c2nnc(SCC(=O)Nc3nccs3)n2C)cc1	-6	-16	103*	0	-14	7
COc1ccc(C2=CSC3=NCCN23)cc1OC	6	96*	39	-3	-6	12
CC1=C(O)C(=O)OC1c1c(Cl)cccc1Cl (configuration not stated)	1	-4	-1	2	-1	30
Cc1ccc(NC(=O)C2CC(=O)N(Cc3ccccc3)C2)nc1 (configuration not stated)	-1	nt	nt	-2	6	9
CCN(CC)CCn1c(=S)[nH]c2cc(Cl)ccc2c1=O	-1	48	94*	-2	-12	33
CCOC(=O)c1cccc(NC(=O)Cn2c(CC(=O)NC)nc3ccccc32)c1	2	-3	4	85	101*	18
c1ccc(Cc2nnc3n2N=C(c2ccccc2)CS3)cc1	2	-13	17	4	0	14
CC(C)(C)c1cn(-c2ccc(F)cc2)c(=S)[nH]1	-5	46	69*	5	46	12
Cc1[nH]c2ccccc2c1C(=O)CSc1ccccc1	3	16	0	18	26	19
CC1CCCCC1NC(=O)CCCCCn1c(=S)[nH]c2ccccc2c1=O (configuration not stated)	0	3	63*	-2	6	13
Cn1ccc(NS(=O)(=O)c2cc(Br)ccc2Br)n1	nt	-5	nt	nt	nt	nt
C=CCNC(=O)C1CC(=O)N(c2ccc(OCC(=O)N3CCCC3)cc2)C1 (configuration not stated)	2	3	31	-3	-15	38
COc1nc(C)ccc1-c1noc(-c2cccs2)n1	1	-6	25	21	62*	25
O=C(NC1CCCC1)C(c1ccncc1)N(CCCN1CCOCC1)C(=O)c1ccc(-c2ccccc2)[nH]1 (configuration not stated)	0	51	8	22	29	33
COc1cccc(NC(=O)C(OC(=O)c2cnc(C)cn2)c2ccccc2)c1 (configuration not stated)	5	nt	nt	1	8	14
CSc1ncc(C(=O)Nc2cccnc2)c(C(F)(F)F)n1	nt	-7	50	-79*	-84	18
O=S1(=O)NC(=NCCc2ccccn2)c2ccccc21	1	-9	2	-5	5	13
CCCN1CCC(=O)N([C@H](CSc2ccc(OC)cc2)c2ccccc2)CC1	6	98*	40	1	-12	-7
SMILES	HCV core dimer	ALR H2O2 inh	PHOSPHO1 inh	HSF1 inhib	HSF1 activator	AI-2 QS modul
CC(OC(=O)Cc1ccc(Br)cc1)C(=O)NC1CCCCC1C (configuration not stated)	3	3	14	-7	-6	58
Cc1cc2[nH]c(=S)[nH]c2cc1C	-9	99*	-41	2	0	18
Cc1ccc(-c2nnc(SCC(=O)Nc3ccc4c(c3)oc3ccccc34)n2C)c(Cl)c1	0	-13	20	14	57*	18
O=C(CSc1nnc(-c2ccccn2)n1Cc1ccco1)c1ccc(Cl)cc1	13	97*	80*	2	11	11
NC(=O)NC(=O)COC(=O)CCCSc1nc2ccccc2s1	-1	-4	-23	-5	-17	12
CCOC(=O)c1c(NC(=O)CCc2ccc(CC)o2)sc(C)c1C	-9	97*	40	1	9	11
O=C(CBr)c1ccc([N+](=O)[O-])c(CS(=O)(=O)c2ccc(Cl)cc2)c1	-5	7	2	53	60*	-3
COCCn1c(C)cc(C(=O)COC(=O)c2cccc(O)c2)c1C	3	-3	43	-79*	-81	41
O=C(CC(Cc1ccccc1)C(=O)O)Nc1ccc(Cl)c(Cl)c1 (configuration not stated)	-1	14	9	-2	-1	9
O=C(O)c1ccc(-c2ccco2)n1Cc1ccccc1	0	99*	20	6	9	15
Cc1cc(NC(=O)Nc2cccc(Cl)c2)n(-c2ccccc2)n1	-8	-8	-5	2	4	23
O=C(NCC(=O)N1CC=C(c2ccccc2)CC1)c1ccc(F)cc1	nt	-4	nt	nt	nt	nt
CSc1ccccc1C(=O)N1CCc2ccccc2C1	3	nt	29	1	5	21
O=C(CN(Cc1ccc(F)cc1)C(=O)CNS(=O)(=O)c1ccccc1)NCc1ccco1	-4	nt	0	6	13	2
NCCCCC(N)c1cn([C@@H](CCC(=O)O)C(=O)N2CCNCC2)nn1 (some centres not stated)	-6	-7	nt	nt	nt	nt
CN1CCc2c(sc(/N=C/c3cc(C(C)(C)C)ccc3O)c2C#N)C1	-1	18	-101	-47	-62	-11
NC(=O)c1cc(Cc2ccccc2)sc1NC(=O)c1ccco1	2	17	24	94	134*	nt
CC(NS(=O)(=O)CCNC(=O)c1ccccc1)c1ccccc1 (configuration not stated)	-3	-3	nt	-5	-2	-3
O=C(Nc1ccc2c(c1)OCO2)NC1(C(F)(F)F)Oc2ccccc2O1	3	-13	33	5	20	1
COc1cccc(-c2nc(CS(=O)CC(=O)NC3CC3)c(C)o2)c1 (configuration not stated)	-9	99*	10	1	-4	11
O=C(CN(Cc1ccccc1F)S(=O)(=O)c1ccc(Cl)cc1)NCC1CCCO1 (configuration not stated)	3	0	22	2	7	-4
CCN(CCCNC(=O)CC(C(=O)N1CCc2ccccc21)n1ccnc1)c1cccc(C)c1 (configuration not stated)	2	99*	34	20	22	0
O=C(COC(=O)CNC(=O)c1ccc(Cl)c([N+](=O)[O-])c1)NC(=O)c1ccccc1	-12	-12	29	3	-4	19
Cc1cc(-c2nnc(SCC(=O)Nc3nccs3)o2)no1	-1	89*	35	-1	3	10

Compound activity as filed in PubChem.
